Active and inactive are the calls of the source. The calls are words filed in the database; no cut-off is given here.
Key:
[1] = biological target: T1, Receptor-type tyrosine-protein kinase FLT3 (Homo sapiens, UniProt P36888); experiment: Inhibition of wild type FLT3 (unknown origin) using Glu/Tyr peptide substrate incubated for 120 mins measured after 40 mins incubation under dark by ADP-glo based luminescence assay
T1 sequence (P36888 whole entry): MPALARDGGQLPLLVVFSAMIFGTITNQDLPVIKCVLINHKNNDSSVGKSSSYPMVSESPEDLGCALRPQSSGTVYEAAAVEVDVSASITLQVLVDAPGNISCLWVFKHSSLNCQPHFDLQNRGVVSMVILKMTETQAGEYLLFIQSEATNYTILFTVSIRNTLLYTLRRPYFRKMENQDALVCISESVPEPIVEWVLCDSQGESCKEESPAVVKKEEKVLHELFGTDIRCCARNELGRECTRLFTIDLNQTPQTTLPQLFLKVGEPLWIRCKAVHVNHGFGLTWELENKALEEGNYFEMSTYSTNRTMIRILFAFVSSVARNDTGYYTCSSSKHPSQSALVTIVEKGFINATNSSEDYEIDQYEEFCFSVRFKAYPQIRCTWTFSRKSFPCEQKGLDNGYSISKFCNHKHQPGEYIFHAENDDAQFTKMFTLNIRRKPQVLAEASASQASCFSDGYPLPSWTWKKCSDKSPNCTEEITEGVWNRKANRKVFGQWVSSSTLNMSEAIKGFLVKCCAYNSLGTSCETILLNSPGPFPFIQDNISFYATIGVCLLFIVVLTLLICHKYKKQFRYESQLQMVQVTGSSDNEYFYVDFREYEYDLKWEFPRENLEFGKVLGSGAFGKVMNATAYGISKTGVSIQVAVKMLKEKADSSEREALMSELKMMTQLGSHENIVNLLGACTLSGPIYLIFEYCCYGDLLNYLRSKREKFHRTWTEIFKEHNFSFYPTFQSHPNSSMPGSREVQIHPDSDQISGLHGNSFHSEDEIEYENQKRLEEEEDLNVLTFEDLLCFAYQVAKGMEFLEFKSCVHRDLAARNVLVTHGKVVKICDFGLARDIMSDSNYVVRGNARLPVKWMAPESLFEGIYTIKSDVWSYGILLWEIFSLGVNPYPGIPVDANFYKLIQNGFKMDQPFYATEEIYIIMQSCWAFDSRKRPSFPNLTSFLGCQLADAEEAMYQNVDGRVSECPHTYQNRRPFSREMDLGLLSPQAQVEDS
Summary of the method: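 In-house ADP-Glo assay with poly(Glu,Tyr) 4:1 substrate in 40 mM Tris pH 7.5, 20 mM MgCl2, 50 µM DTT, 0.1 mg/mL BSA. Kinase at 20 nM. ADP-Glo reagent 40 min in the dark, detection reagent 30–40 min, then luminescence. Ki was derived from IC50 by Cheng-Prusoff.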

[2] = system: MV4-11; experiment: Antiproliferative activity against human MV4-11 cells incubated for 72 hrs by resazurin assay; format: functional
Summary of the method: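 Cells seeded and pre-incubated 24 h at 37 °C, 5% CO2, then given a five-fold dilution series of compound (from 10 mM DMSO stock) in medium, in triplicate. Resazurin added after 72 h exposure, 4 h in dark at 37 °C. Fluorescence read at 570/585 nm, normalised to DMSO vehicle. GI50 by non-linear regression; mean ± SD of at least two replicates.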

[3] = system: MV4-11; experiment: Induction of apoptosis in human MV4-11 cells assessed as late apoptotic cells at 5 x GI50 concentration incubated for 24 hrs by annexin V-FITC and propidium iodide staining based flow cytometry (reference value: 12.45 %); format: functional
[4] = system: MV4-11; experiment: Induction of apoptosis in human MV4-11 cells assessed as late apoptotic cells at 10 x GI50 concentration incubated for 24 hrs by annexin V-FITC and propidium iodide staining based flow cytometry (reference value: 12.45 %); format: functional
[5] = system: MV4-11; experiment: Induction of apoptosis in human MV4-11 cells assessed as early apoptotic cells at 1 x GI50 concentration incubated for 48 hrs by annexin V-FITC and propidium iodide staining based flow cytometry (reference value: 1.08 %); format: functional
[6] = system: MV4-11; experiment: Induction of apoptosis in human MV4-11 cells assessed as early apoptotic cells at 10 x GI50 concentration incubated for 48 hrs by annexin V-FITC and propidium iodide staining based flow cytometry (reference value: 1.08 %); format: functional
[7] = system: MV4-11; experiment: Induction of apoptosis in human MV4-11 cells assessed as viable cells at 10 x GI50 concentration incubated for 48 hrs by annexin V-FITC and propidium iodide staining based flow cytometry (reference value: 91.87 %); format: functional
[8] = system: MV4-11; experiment: Induction of apoptosis in human MV4-11 cells assessed as early apoptotic cells at 20 x GI50 concentration incubated for 48 hrs by annexin V-FITC and propidium iodide staining based flow cytometry (reference value: 1.08 %); format: functional
[9] = system: MV4-11; experiment: Induction of apoptosis in human MV4-11 cells assessed as necrotic cells at 20 x GI50 concentration incubated for 48 hrs by annexin V-FITC and propidium iodide staining based flow cytometry (reference value: […] %); format: functional
[10] = system: U-937; experiment: Induction of apoptosis in human U937 cells assessed as late apoptotic cells at 1 x GI50 concentration incubated for 24 hrs by annexin V-FITC and propidium iodide staining based flow cytometry (reference value: 10.30 %); format: functional
[11] = biological target: Receptor-type tyrosine-protein kinase FLT3 (Homo sapiens) (UniProt P36888); experiment: Inhibition of FLT3-mediated signalling pathway in human MV4-11 cells assessed as increase in caspase 3 expression upto 20 x GI50 concentration incubated for 6 hrs by western blot analysis; format: cell-based
Summary of the method: (§1)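 Cells lysed in phosphate lysis buffer with protease inhibitors and protein quantified. Western blots probed phospho and total STAT5, AKT, ERK, S6RP and eIF4E, plus full-length and cleaved PARP and caspase-3, with β-actin as loading control. At least two independent experiments.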

[12] = system: U-937; experiment: Induction of apoptosis in human U937 cells assessed as late apoptotic cells at 1 x GI50 concentration incubated for 48 hrs by annexin V-FITC staining based flow cytometry (reference value: 9.82 %); format: functional
[13] = system: U-937; experiment: Induction of apoptosis in human U937 cells assessed as early apoptotic cells at 5 x GI50 concentration incubated for 48 hrs by annexin V-FITC staining based flow cytometry (reference value: 2.78%); format: functional
[14] = system: U-937; experiment: Induction of apoptosis in human U937 cells assessed as necrotic cells at 5 x GI50 concentration incubated for 48 hrs by annexin V-FITC staining based flow cytometry (reference value: 1.16 %); format: functional
[15] = system: U-937; experiment: Induction of apoptosis in human U937 cells assessed as viable cells at 5 x GI50 concentration incubated for 48 hrs by annexin V-FITC staining based flow cytometry (reference value: 86.25 %); format: functional
[16] = biological target: Receptor-type tyrosine-protein kinase FLT3 (Homo sapiens) (UniProt P36888); experiment: Inhibition of FLT3-mediated signalling pathway in human U-937 cells assessed as inhibition of eIF4E phosphorylation upto 20 x GI50 concentration incubated for 6 hrs by western blot analysis; format: cell-based; summary of the method: as §1
[17] = biological target: Receptor-type tyrosine-protein kinase FLT3 (Homo sapiens, UniProt P36888, ITD); experiment: Inhibition of FLT3 ITD mutant (unknown origin) using Glu/Tyr peptide substrate incubated for 80 mins measured after 40 mins incubation under dark by ADP-glo based luminescence assay

- Ki [1]: 9 nM
- GI50 [2]: 74 nM
- Activity [11]: Active
- inhibition [16]: Active
- Ki [17]: 2 nM
SMILES: CC(=O)N1CCN(c2ccc(Nc3nccc(-c4cn(C)c5ncccc45)n3)cc2)CC1
- Activity [3]: 16.42%
- Activity [4]: 20.33%
- Activity [5]: 2.99%
- Activity [6]: 2.72%
- Activity [7]: 72.29%
- Activity [8]: 2.17%
- Activity [9]: 32.08%
- Activity [10]: 7.98%
- Activity [12]: 9.22%
- Activity [13]: 2.55%
- Activity [14]: 1.19%
- Activity [15]: 88.11%

Reference: ChEMBL document CHEMBL4813946, “Discovery of novel 4-azaaryl-N-phenylpyrimidin-2-amine derivatives as potent and selective FLT3 inhibitors for acute myeloid leukaemia with FLT3 mutations” (Eur J Med Chem, 2021)
